Test results from ChEMBL document CHEMBL1154428, “Cloning, nucleotide sequencing, and analysis of the AcrAB-TolC efflux pump of Enterobacter cloacae and determination of its involvement in antibiotic resistance in a clinical isolate” (2007).
Converted amounts (≈) assume the structure as drawn.

Experiments:
Enterobacter cloacae [1] = assay: Antibacterial activity against drug-resistant Enterobacter cloacae EcDC64 isolate expressing AcrAB-TolC efflux pump by standard disk diffusion method; assay type: functional
Outline: (§1)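 Standard disk diffusion on Mueller-Hinton agar with telithromycin, fusidic acid, novobiocin, nalidixic acid, rifampin and norfloxacin disks. The read-out is the inhibition zone diameter in mm. The acrA-deleted strain was complemented with acrA on pAP-2, and pACYC184 served as the empty vector.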

Enterobacter cloacae [2] = assay: Antibacterial activity against drug-resistant Enterobacter cloacae EcDC64 isolate expressing AcrAB-TolC efflux pump in presence of 20 ug/ml efflux pump inhibitor Phe-Arg-beta-naphthylamide by standard disk diffusion method; assay type: functional; outline: as §1
Enterobacter cloacae [3] = assay: Antibacterial activity against drug-resistant AcrAB-TolC efflux pump deficient Enterobacter cloacae EcdeltaacrA isolate by standard disk diffusion method; assay type: functional; outline: as §1
Enterobacter cloacae [4] = assay: Antibacterial activity against drug-resistant AcrAB-TolC efflux pump deficient Enterobacter cloacae EcdeltaacrA isolate in presence of 20 ug/ml efflux pump inhibitor Phe-Arg-beta-naphthylamide by standard disk diffusion method; assay type: functional; outline: as §1
Enterobacter cloacae [5] = assay: Antibacterial activity against drug-resistant AcrAB-TolC efflux pump deficient Enterobacter cloacae EcdeltaacrA isolate expressing pAP2 plasmid containing Enterobacter cloacae acrA gene by standard disk diffusion method; assay type: functional; outline: as §1
Enterobacter cloacae [6] = assay: Antibacterial activity against drug-resistant AcrAB-TolC efflux pump deficient Enterobacter cloacae EcdeltaacrA isolate expressing pACYC184 plasmid by standard disk diffusion method; assay type: functional; outline: as §1
Enterobacter cloacae [7] = assay: Antibacterial activity against drug-resistant Enterobacter cloacae EcDC64 isolate expressing pBGS18 plasmid by standard disk diffusion method
Enterobacter cloacae [8] = assay: Antibacterial activity against drug-resistant Enterobacter cloacae EcDC64 isolate expressing pAP3 plasmid containing Enterobacter aerogenes acrR gene by standard disk diffusion method
Enterobacter cloacae [9] = settings: EcDC64
Enterobacter cloacae [10] = test system: Enterobacter cloacae
Enterobacter cloacae [11] = test system: Enterobacter cloacae; remark: listed apart in the source
Enterobacter cloacae [12] = test system: Enterobacter cloacae; remark: listed apart in the source
Enterobacter cloacae [13] = test system: Enterobacter cloacae; remark: listed apart in the source
Enterobacter cloacae [14] = test system: Enterobacter cloacae; remark: listed apart in the source
Enterobacter cloacae [15] = test system: Enterobacter cloacae; remark: listed apart in the source
Enterobacter cloacae [16] = assay: Antibacterial activity against drug-resistant Enterobacter cloacae EcDC64 isolate expressing pAP1 containing Escherichia coli ampD by Etest; assay type: functional
Enterobacter cloacae [17] = assay: Antibacterial activity against drug-resistant Enterobacter cloacae EcDC64 isolate expressing AcrAB-TolC efflux pump by Etest; assay type: functional
Enterobacter cloacae [18] = assay: Antibacterial activity against drug-resistant Enterobacter cloacae EcDC64 isolate expressing AcrAB-TolC efflux pump in presence of 20 ug/ml efflux pump inhibitor Phe-Arg-beta-naphthylamide by Etest
Enterobacter cloacae [19] = assay: Antibacterial activity against drug-resistant AcrAB-TolC efflux pump deficient Enterobacter cloacae EcdeltaacrA isolate by Etest; assay type: functional
Enterobacter cloacae [20] = assay: Antibacterial activity against drug-resistant AcrAB-TolC efflux pump deficient Enterobacter cloacae EcdeltaacrA isolate in presence of 20 ug/ml efflux pump inhibitor Phe-Arg-beta-naphthylamide by Etest; assay type: functional
Enterobacter cloacae [21] = assay: Antibacterial activity against drug-resistant AcrAB-TolC efflux pump deficient Enterobacter cloacae EcdeltaacrA isolate expressing pAP2 plasmid containing Enterobacter cloacae acrA gene by Etest; assay type: functional
Enterobacter cloacae [22] = assay: Antibacterial activity against drug-resistant AcrAB-TolC efflux pump deficient Enterobacter cloacae EcdeltaacrA isolate expressing pACYC184 plasmid by Etest; assay type: functional
Enterobacter cloacae [23] = assay: Antibacterial activity against drug-resistant AcrAB-TolC efflux pump deficient Enterobacter cloacae EcdeltaacrA isolate expressing pAP3 plasmid containing Enterobacter aerogenes acrR gene by Etest; assay type: functional
Enterobacter cloacae [24] = assay: Antibacterial activity against drug-resistant AcrAB-TolC efflux pump deficient Enterobacter cloacae EcdeltaacrA isolate expressing pBGS18 plasmid by Etest; assay type: functional
Enterobacter cloacae [25] = assay: Antibacterial activity against drug-resistant Enterobacter cloacae EcDC64 isolate expressing AcrAB-TolC efflux pump by broth microdilution method; assay type: functional
Outline: (§2)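 Broth microdilution MICs for detergents and dyes (SDS, sodium cholate, sodium deoxycholate, acriflavine, ethidium bromide, Triton X-100, crystal violet). E. cloacae inoculum 5 × 10^5 CFU/ml, incubated 16 to 20 h at 37°C. The MIC was the lowest concentration giving complete growth inhibition. The acrA knockout carries a kanamycin-resistance insertion made by Red-mediated recombination.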

Enterobacter cloacae [26] = assay: Antibacterial activity against drug-resistant AcrAB-TolC efflux pump deficient Enterobacter cloacae EcdeltaacrA isolate by broth microdilution method; assay type: functional; outline: as §2
Enterobacter cloacae [27] = assay: Antibacterial activity against drug-resistant AcrAB-TolC efflux pump deficient Enterobacter cloacae EcdeltaacrA isolate expressing pAP2 plasmid containing Enterobacter cloacae acrA gene by broth microdilution method; assay type: functional; outline: as §2
Enterobacter cloacae [28] = assay: Antibacterial activity against drug-resistant AcrAB-TolC efflux pump deficient Enterobacter cloacae EcdeltaacrA isolate expressing pACYC184 plasmid by broth microdilution method; assay type: functional; outline: as §2
Enterobacter cloacae [29] = assay: Antibacterial activity against drug-resistant Enterobacter cloacae EcDC64 isolate expressing pBGS18 plasmid by broth microdilution method
Enterobacter cloacae [30] = assay: Antibacterial activity against drug-resistant Enterobacter cloacae EcDC64 isolate expressing pAP3 plasmid containing Enterobacter aerogenes acrR gene by broth microdilution method

Molecule | inhibition zone (IZ) (Enterobacter cloacae [1]) [mm] | inhibition zone (IZ) (Enterobacter cloacae [2]) [mm] | inhibition zone (IZ) (Enterobacter cloacae [3]) [mm] | inhibition zone (IZ) (Enterobacter cloacae [4]) [mm] | inhibition zone (IZ) (Enterobacter cloacae [5]) [mm] | inhibition zone (IZ) (Enterobacter cloacae [6]) [mm] | inhibition zone (IZ) (Enterobacter cloacae [7]) [mm] | inhibition zone (IZ) (Enterobacter cloacae [8]) [mm] | MIC (Enterobacter cloacae [25]) [µg/mL] | MIC (Enterobacter cloacae [26]) [µg/mL] | MIC (Enterobacter cloacae [27]) [µg/mL] | MIC (Enterobacter cloacae [28]) [µg/mL] | MIC (Enterobacter cloacae [29]) [µg/mL] | MIC (Enterobacter cloacae [30]) [µg/mL] | also measured
CCn1cc(C(=O)O)c(=O)c2cc(F)c(N3CCNCC3)cc21 [NORFLOXACIN] | 26 | 40 | 40 | 42 | 24 | 38 | 27 | 35 |  |  |  |  |  |  | 
CC(=O)O[C@H]1C[C@@]2(C)[C@@H](C[C@@H](O)[C@H]3[C@@]4(C)CC[C@@H](O)[C@@H](C)[C@@H]4CC[C@@]32C)/C1=C(\CCC=C(C)C)C(=O)O [FUSIDIC ACID] | 0 | >40 | 0 | 26 | 0 | 0 | 0 | 0 |  |  |  |  |  |  | 
CO[C@H]1/C=C/O[C@@]2(C)Oc3c(C)c(O)c4c(O)c(c(/C=N/N5CCN(C)CC5)c(O)c4c3C2=O)NC(=O)/C(C)=C\C=C\[C@H](C)[C@H](O)[C@@H](C)[C@@H](O)[C@@H](C)[C@H](OC(C)=O)[C@@H]1C [RIFAMPIN] | 0 | 26 | 13 | 28 | 0 | 8 | 10 | 10 |  |  |  |  |  |  | 
GENTAMICIN |  |  |  |  |  |  |  |  |  |  |  |  |  |  | MIC (Enterobacter cloacae [9]): 1.5 µg/mL; MIC (Enterobacter cloacae [10]): 0.125 µg/mL; MIC (Enterobacter cloacae [11]): 0.094 µg/mL; MIC (Enterobacter cloacae [12]): 1 µg/mL; MIC (Enterobacter cloacae [13]): 0.125 µg/mL; MIC (Enterobacter cloacae [14]): 0.25 µg/mL; MIC (Enterobacter cloacae [15]): 1 µg/mL
C[C@@H](O)[C@H]1C(=O)N2C(C(=O)O)=C(S[C@@H]3CN[C@H](C(=O)N(C)C)C3)[C@H](C)[C@H]12 [MEROPENEM] |  |  |  |  |  |  |  |  |  |  |  |  |  |  | MIC (Enterobacter cloacae [16]): 0.75 µg/mL (≈ 1.96 µM); MIC (Enterobacter cloacae [17]): > 32 µg/mL; MIC (Enterobacter cloacae [18]): 32 µg/mL; MIC (Enterobacter cloacae [19]): 24 µg/mL (≈ 62.6 µM); MIC (Enterobacter cloacae [20]): 1 µg/mL; MIC (Enterobacter cloacae [21]): > 32 µg/mL; MIC (Enterobacter cloacae [22]): > 32 µg/mL; MIC (Enterobacter cloacae [23]): 24 µg/mL (≈ 62.6 µM); MIC (Enterobacter cloacae [24]): > 32 µg/mL
CN(C)c1ccc(C(=C2C=CC(=[N+](C)C)C=C2)c2ccc(N(C)C)cc2)cc1.[Cl-] [GENTIAN VIOLET] |  |  |  |  |  |  |  |  | 4100 | 512 | 1020 | 256 | 4100 | 1020 | 
C[C@@H](O)[C@H]1C(=O)N2C(C(=O)O)=C(SCCNC=N)C[C@H]12 [IMIPENEM ANHYDROUS] |  |  |  |  |  |  |  |  |  |  |  |  |  |  | MIC (Enterobacter cloacae [16]): 2 µg/mL (≈ 6.68 µM); MIC (Enterobacter cloacae [17]): > 32 µg/mL; MIC (Enterobacter cloacae [18]): 32 µg/mL; MIC (Enterobacter cloacae [19]): 24 µg/mL (≈ 80.2 µM); MIC (Enterobacter cloacae [20]): 6 µg/mL; MIC (Enterobacter cloacae [21]): > 32 µg/mL; MIC (Enterobacter cloacae [22]): > 32 µg/mL; MIC (Enterobacter cloacae [23]): 24 µg/mL (≈ 80.2 µM); MIC (Enterobacter cloacae [24]): > 32 µg/mL
CC[n+]1c(-c2ccccc2)c2cc(N)ccc2c2ccc(N)cc21.[Br-] [HOMIDIUM BROMIDE] |  |  |  |  |  |  |  |  | 2050 | 128 | 1020 | 64 | 2050 | 256 | 
CCn1cc(C(=O)O)c(=O)c2ccc(C)nc21 [NALIDIXIC ACID] | 24 | 27 | 33 | 40 | 12 | 30 | 21 | 29 |  |  |  |  |  |  | 
C[n+]1c2cc(N)ccc2cc2ccc(N)cc21.[Cl-] [EUFLAVINE] |  |  |  |  |  |  |  |  | 128 | 16 | 64 | 16 | 128 | 32 | 
CC[C@H]1OC(=O)[C@H](C)C(=O)[C@H](C)[C@@H](O[C@@H]2O[C@H](C)C[C@H](N(C)C)[C@H]2O)[C@](C)(OC)C[C@@H](C)C(=O)[C@H](C)[C@H]2N(CCCCn3cnc(-c4cccnc4)c3)C(=O)O[C@]12C [TELITHROMYCIN] | 9 | 32 | 19 | 34 | 13 | 18 | 10 | 12 |  |  |  |  |  |  | 
CCCCCCCCCCCCOS(=O)(=O)[O-].[Na+] [SODIUM LAURYL SULFATE] |  |  |  |  |  |  |  |  | 8190 | 256 | 4100 | 128 | 8190 | 1020 | 
CO[C@@H]1[C@@H](OC(N)=O)[C@@H](O)[C@H](Oc2ccc3c(O)c(NC(=O)c4ccc(O)c(CC=C(C)C)c4)c(=O)oc3c2C)OC1(C)C [NOVOBIOCIN] | 0 | 20 | 16 | 22 | 0 | 14 | 0 | 0 |  |  |  |  |  |  | 
